SENP6 inh: blocks the human protease SENP6. Q9GZR1. Recombinant SENP6 catalytic domain, aminoluciferin luminescence. inhibition, % at 10 µM. 330,000 compounds, 1.8% hits. AID 2599;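 active means inhibition above about 50% at the single tested dose, limit read from the data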;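 further: plate controls were DMSO wells with enzyme for no effect and DMSO wells lacking enzyme for full effect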
SENP1 inh: blocks the human SENP1 SUMO protease catalytic domain | Q9P0U3 | recombinant SENP1 catalytic domain, CyPet-SUMO1-YPet FRET cleavage | inhibition, % at 10 µM | 360,000 compounds, 0.21% hits;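 active means inhibition at least 30% at 10 µM, raw YFP signal under a set limit, fluorescence ratio 0.5 to 1.5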;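 further: 0% = enzyme with DMSO and 100% = no enzyme wells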
Target sequence (Q9P0U3 419-644 limits assumed): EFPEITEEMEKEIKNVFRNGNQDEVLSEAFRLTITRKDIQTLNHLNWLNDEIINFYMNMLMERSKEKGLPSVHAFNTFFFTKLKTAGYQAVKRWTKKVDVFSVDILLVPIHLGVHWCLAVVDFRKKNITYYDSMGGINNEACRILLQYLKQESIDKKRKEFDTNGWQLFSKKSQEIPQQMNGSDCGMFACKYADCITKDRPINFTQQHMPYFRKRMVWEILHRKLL
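Material: hSENP1 catalytic domain, recombinant; medium: Tris pH 8 with BME, BSA, NP40 and catalase; compound: single concentration of 10 µM compound, 0.5% DMSO final; technique: FRET read of cyan and yellow fluorescence; timing: 50 min enzyme reaction, room temperature, light-protected; reagent: SFCypet-SUMO1-SFYpet substrate at 25 nM; control set: no-enzyme low, enzyme-DMSO high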
NRP1-CendR mod: modulators of CendR peptide binding to human neuropilin-1; O14786; FAM-RPARPAR peptide binding to NRP-1, fluorescence polarization; inhibition, % at 25 µM; 360,000 compounds, 0.85% hits;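 active means inhibition or corrected inhibition above about 18%, plus a signal ratio from 0.5 to 1.5, limit read from the data, passing the limit was not always enough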
SENP7 inh: blocks the human protease SENP7 | Q9BQF6 | recombinant SENP7, Z-RLRGG-aminoluciferin luminescence, 40 min | inhibition, % at 5 µM | 330,000 compounds, 1.5% hits;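 active means inhibition above about 50% at the single test dose, limit read from the data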;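 further: plate controls were DMSO with enzyme for no effect and no enzyme buffer wells for full effect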
SENP8 block-1: inhibitors of human SENP8 protease | Q96LD8 | recombinant SENP8, Nedd8 substrate fluorescence | inhibition, % at 20 µM | 360,000 compounds, 0.64% hits; in the data active means inhibition mostly above about 40%, no sharp cut-off; inactive means mostly below about 27%
Target sequence (Q96LD8 whole entry, looked up): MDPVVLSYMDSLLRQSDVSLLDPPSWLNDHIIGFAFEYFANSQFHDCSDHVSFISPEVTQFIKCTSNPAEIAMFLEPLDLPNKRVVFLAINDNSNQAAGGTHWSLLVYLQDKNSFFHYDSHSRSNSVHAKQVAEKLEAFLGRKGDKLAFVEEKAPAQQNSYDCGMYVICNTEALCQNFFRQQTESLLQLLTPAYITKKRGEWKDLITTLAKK
SENP8 block-2: inhibitors of human SENP8 protease. Q96LD8. inhibition, % at 10 µM. 330,000 compounds, 1.2% hits. purified SENP8, Z-RLRGG-aminoluciferin cleavage, luminescence. AID 2540; in the data active means inhibition above about 50%
SENP8 conf: confirmation of human SENP8 protease inhibitors | shares compounds with SENP8 block-1 | purified SENP8, Nedd8-AMC/pro-Nedd8 cleavage fluorescence, 30 min | inhibition, % at 25 µM | 1,400 compounds, 15% hits | AID 624319; in the data active means inhibition mostly above about 39%, no sharp cut-off; inactive means mostly below about 34%
Active calls of the source: *; . = no result shown; ! = repeats disagree. This is a sample that favours compounds with a hit; in the whole collection about 3.3% have one here.

SMILES	SENP6 inh	SENP1 inh	NRP1-CendR mod	SENP7 inh	SENP8 block-1	SENP8 block-2	SENP8 conf
CCOc1ccc(OCCCCN2CCCC2)cc1	-12	2	3	4	42*	3	11
O=C(Nc1ccc(Cl)cc1)N1CCSC1=NCc1ccccc1	8	1	9	2	22	2	.
COc1cc(Br)c(C(=O)c2nccc3cc(OC)c(OC)cc23)cc1OC	90*	31	21	92*	113*	95*	101*
Cc1nn(Cc2ccc(Cl)c(Cl)c2)c(C)c1NC(=O)c1cn(-c2ccccc2)nc1-c1ccccc1	-3	1	6	-5	40*	-5	7
O=C(O)c1ccc(/C=C2\SC(=S)N(NC(=O)c3ccccc3[N+](=O)[O-])C2=O)cc1	2	5	-10	-12	31	-10	.
COc1cc(C(=O)Nc2scc(-c3ccc(Br)cc3)c2C(=O)O)cc(OC)c1OC	7	0	-16	5	-151	9	.
COc1ccc2[nH]cc(CCNC(=O)COc3ccc4ccc(=O)oc4c3)c2c1	-10	0	-1	5	42*	11	6
O=C(NCc1ccccc1)C(c1ccco1)N1CCN(c2ccccc2F)CC1 (configuration not stated)	.	2	-1	.	18	.	.
C[C@@H]1CN([C@H](C)CO)C(=O)CCCn2nncc2CO[C@H]1CN(C)S(=O)(=O)c1ccc(Oc2ccccc2)cc1	.	-1	-6	.	8	.	.
COc1ccc(CCn2nnnc2C(CC(C)C)N2CCN(c3ncccn3)CC2)cc1OC (configuration not stated)	2	3	10	1	43*	4	8
Cc1ccc(S(=O)(=O)N2[C@@H](CO)CO[C@H]2CC(=O)c2ccccc2)cc1	.	1	-5	.	23	.	.
CN(Cc1ccccc1)C(CNS(=O)(=O)c1ccccc1)c1ccccc1 (configuration not stated)	.	1	-4	.	20	.	.
CCc1cccc2c1Sc1ccccc1CC2N1CCNCC1 (configuration not stated)	-36	3	4	12	44*	-11	14
O=C1c2ccccc2-c2nccnc21	-7	4	-5	6	27	4	.
COc1cc(CCC(O)CC(=O)CCc2ccccc2)ccc1O (configuration not stated)	-16	-1	5	8	46*	-14	15
O=[N+]([O-])c1ccc2nc(-c3ccccc3[N+](=O)[O-])[nH]c2c1	7	1	4	-1	30	2	.
O=C(c1cc(-c2ccccc2Cl)on1)N1CCN(C(=O)c2ccco2)CC1	-12	1	-7	4	43*	2	18
COc1ccc(S(=O)(=O)N[C@H]2CC[C@H](CCNC(=O)c3ccccc3F)O[C@@H]2CO)cc1	.	-2	-3	.	16	.	.
COc1ccc(OC)c(C(O)c2ncc(-c3ccc(C(F)(F)F)cc3)[nH]2)c1 (configuration not stated)	.	1	7	.	8	.	.
O=C(CCc1nc2ccccc2[nH]1)N1CCc2ccccc2C1	11	1	-13	-15	45*	-8	54*
CC(C)C1NCCc2c1sc1ccccc21 (configuration not stated)	4	3	8	0	43*	-2	-8
CN(CCO)c1cc(Sc2nc3ccccc3s2)c2nonc2c1[N+](=O)[O-]	30	11	-3	-3	55*	2	32
CCC(C)N(C)C1CCN(C(=S)Nc2cccc(SC)c2)CC1 (configuration not stated)	-29	3	-1	8	43*	5	29
O=C(Nc1ccc(F)cc1)C(c1ccncc1)N1CCN(CC(=O)N2CCCC2)CC1 (configuration not stated)	.	-2	-14	.	18	.	.
CCc1ccc(NC(=O)CN2CCc3ccccc3C2)cc1	9	-3	-4	6	70*	7	36
SMILES	SENP6 inh	SENP1 inh	NRP1-CendR mod	SENP7 inh	SENP8 block-1	SENP8 block-2	SENP8 conf
COCCN1Cc2cccc(C(=O)NCc3cccs3)c2C1=O	-4	-2	5	-6	42*	-2	6
CSc1nncc(/C(C)=N\Nc2ccccc2)n1	6	5	-18	8	52*	3	17
O=C(Nc1ccc(S(=O)(=O)N2CCCC2)cc1)C1CC(=O)N(CCc2ccc(F)cc2)C1 (configuration not stated)	-5	0	-6	-9	13	-4	.
O=[N+]([O-])c1ccc(N2CCN(S(=O)(=O)c3ccccc3)CC2)cc1NCc1cccnc1	0	6	9	-6	50*	-4	14
COc1ccc2c(c1)Cc1sc(NC(=O)c3cccnc3)nc1-2	89*	-2	0	84*	64*	86*	25
CCCN(C(=O)CSc1ncccn1)C1CCS(=O)(=O)C1 (configuration not stated)	9	8	-5	-3	0	2	.
C(=N\NC1=Nc2cccc3cccc1c23)/c1cccnc1	5	-21	-96	2	51*	-6	27
O=c1[nH]cnc2c1ccn2C1OC(CO)C(O)C1O (configuration not stated)	.	0	12	.	41*	.	9
Cc1cc(C)n(-c2cc(N3CCN(C(=O)c4ccccc4C)CC3)ccc2[N+](=O)[O-])n1	-20	1	10	-4	53*	1	23
CCCCCCn1cc(CN2CC(N3CCN(CCN(C)C)CC3)CS2(=O)=O)nn1 (configuration not stated)	.	-3	-4	.	11	.	.
O=C(OCn1nnc2ccccc2c1=O)C1CCCCC1	-31	3	9	6	42*	-5	12
COc1cccc(C(C)(O)c2nc(-c3cnc4ccccc4c3)cs2)c1 (configuration not stated)	.	0	-4	.	-27	.	.
O=C(O)C1(O)C[C@@H](O)C(O)[C@H](O)C1 (some centres not stated)	.	0	-1	.	4	.	.
Cc1cc(Br)c(Oc2cc(NN3CCCCC3)c([N+](=O)[O-])cc2[N+](=O)[O-])c(Br)c1	.	3	-9	.	22	.	.
CCCCNC(=S)N/N=C/c1cccc(OCC)c1O	11	-78	14	2	-424	8	.
O=C(Nc1cccc(O)c1)c1cccc(S(=O)(=O)N2CCCCCC2)c1	-11	-1	5	-4	1	-12	.
CCOc1ccc(-c2nc(C)c(C(C)=O)n2O)cc1	0	1	0	-14	14	-1	.
Nc1nonc1OCCN1CCN(c2ccc([N+](=O)[O-])c3cccnc23)CC1	1	-19	2	-7	47*	-2	25
CCOCCOc1cc(NCc2ccccc2)c2ncn(C(C)C)c2c1	.	-87	10	.	40*	.	80*
